Data on two compounds can be found in ChEMBL document CHEMBL1687750, “Nonclinical pharmacokinetics of oseltamivir and oseltamivir carboxylate in the central nervous system” (Antimicrob Agents Chemother, 2009).

The structures appear in SMILES notation.

Series [1] can be described thus: Volume of distribution at steady state in Sprague-Dawley rat at 30 mg/kg, iv. The series is classed as ADME, organism-based. As to conditions: in vivo, read-out: Vdss. Set-up: dose 30 mg/kg, route intravenous. An outline of the steps:
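Nonfasted adult Sprague-Dawley rats received a single 30 mg/kg i.v. bolus in 0.9% NaCl (pH 4.0), injected slowly into the tail vein over 20–30 s. Plasma was sampled by cardiac puncture under isoflurane at 5 min and 0.25, 0.5, 1, 2, 4 and 8 h, with 4–5 rats per time point. Samples were assayed by LC-MS/MS. Vss was estimated by noncompartmental analysis of pooled composite data.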

Series [2] in a line: Prodrug conversion in 7 days old male rat liver S9 fractions assessed as paranitrophenol generation rate assessed per mg of protein per min. In kind it is ADME, subcellular, S9 fraction.
A short description of series [3]: Prodrug conversion in 42 days old male rat brain S9 fractions assessed as paranitrophenol generation rate assessed per mg of protein per min. The series is classed as ADME, tissue-based. The method, boiled down:
(§1)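 Control esterase activity was measured by incubating 100 µM p-nitrophenyl acetate (final) with 0.05 mg rat brain or liver S9 protein in 1.5 ml Tris-HCl pH 7.4 for 1 min at 37°C. Reactions were quenched with acetonitrile, and product was quantified by HPLC-UV against external standards. The no-protein blank rate was subtracted, and rate was expressed per mg protein per min.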

Series [4] can be described thus: Prodrug conversion in 42 days old female rat liver S9 fractions assessed as oseltamivir carboxylate generation rate assessed per mg of protein per min. The series is classed as ADME, subcellular, S9 fraction. The method, boiled down: (§2)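 Rat brain or liver S9 (9,000 × g supernatant; 1.0 mg protein) was incubated in triplicate with 10 µM 14C-oseltamivir (final) in 100 mM Tris-HCl pH 7.4 for 30 min at 37°C. Reactions were quenched with TCA-acetonitrile, and the fraction converted to OC was measured by radioflow HPLC with fractionation. Rate was calculated as (pmol/ml substrate × fraction hydrolyzed)/(mg protein/ml × time), minus the no-protein background.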

Series [5] has as its system LLC-PK1. Kind of series: Permeability from basolateral to apical side of pig LLC-PK1 cells over expressing human MDR1. The series is classed as ADME, cell-based, Sus scrofa. The method, boiled down: (§3)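 P-gp-transfected LLC-PK1 monolayers received [14C]oseltamivir (0.1–10 mM) plus Lucifer yellow on the apical or basolateral donor side, with or without 1 µM elacridar. Incubation was at 37°C under 5% CO2. The acceptor side was sampled at 0.5–3 h and counted by scintillation. Pe was taken from the 3 h point, without correction for marker flux. Three inserts were used per condition and averaged.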

The nature of series [6]: Prodrug conversion in 7 days old female rat liver S9 fractions assessed as conversion of oseltamivir to oseltamivir carboxylate. The series is classed as ADME, subcellular, S9 fraction. An outline of the steps:
(§4)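 S9 from brain or liver (rat S9 made by homogenizing tissue in ~4 ml Tris-sucrose buffer per g, supernatant after 9,000 × g at 10°C; pooled human brain and liver S9 also used), protein by bicinchoninic acid assay. Oseltamivir: triplicate, 10 μM 14C-oseltamivir final, 1.0 mg S9 protein, 100 mM Tris-HCl pH 7.4, 30 min at 37°C, quenched with TCA-acetonitrile.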

Series [7] is described as follows: AUC (0 to infinity) ratio in brain to plasma in non-perfused Sprague-Dawley rat at 30 mg/kg, iv. In kind it is ADME, organism-based. Also noted: dose 30 mg/kg, route intravenous. To be noted: brain and plasma, read-out: Ratio AUC. The method, boiled down: (§5)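 Nonfasted adult rats received 30 mg/kg in aqueous 0.9% NaCl (pH 4.0) by slow tail-vein injection over 20–30 s. Groups were sampled at 5 min and 0.25, 0.5, 1, 2, 4 and 8 h, with 4–5 rats per time point, under terminal isoflurane. Blood was taken by heart puncture and CSF from the cisterna magna. Brains were homogenized either unperfused or after transcardial saline perfusion. Samples were assayed by LC-MS/MS, and pooled composite data were analyzed noncompartmentally.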

Series [8] in a line: Prodrug conversion in 7 days old male rat brain S9 fractions assessed as oseltamivir carboxylate generation rate assessed per mg of protein per min. In kind it is ADME, tissue-based. An outline of the steps: as §4
The nature of series [9]: Prodrug conversion in 42 days old female rat brain S9 fractions assessed as conversion of oseltamivir to oseltamivir carboxylate. In kind it is ADME, tissue-based. An outline of the steps:
as §2

Series [10] can be described thus: Prodrug conversion in 42 days old male rat brain S9 fractions assessed as oseltamivir carboxylate generation rate assessed per mg of protein per min. In kind it is ADME, tissue-based. An outline of the steps:
as §2

The nature of series [11]: Prodrug conversion in commercial liver S9 fractions assessed as conversion of oseltamivir to oseltamivir carboxylate. The series is classed as ADME, subcellular, Liver S9 fraction. An outline of the steps: as §4
Series [12] is described as follows: Prodrug conversion in commercial brain S9 fractions assessed as oseltamivir carboxylate generation rate assessed per mg of protein per min. In kind it is ADME. The method, boiled down:
as §4

In series [13] the test system is LLC-PK1. Description: Permeability from apical to basolateral side of pig LLC-PK1 cells over expressing human MDR1. The series is classed as ADME, cell-based, Sus scrofa. An outline of the steps: as §3
Series [14] can be described thus: Prodrug conversion in 42 days old male rat liver S9 fractions assessed as conversion of oseltamivir to oseltamivir carboxylate. In kind it is ADME, subcellular, S9 fraction. An outline of the steps: as §2
Series [15] can be described thus: Prodrug conversion in 7 days old male rat liver S9 fractions assessed as oseltamivir carboxylate generation rate assessed per mg of protein per min. The series is classed as ADME, subcellular, S9 fraction. The method, boiled down: as §4
Series [16] in a line: Prodrug conversion in 7 days old male rat brain S9 fractions assessed as paranitrophenol generation rate assessed per mg of protein per min. The series is classed as ADME, tissue-based.
The nature of series [17]: Prodrug conversion in human liver S9 fractions assessed as conversion of oseltamivir to oseltamivir carboxylate. The series is classed as ADME, subcellular, S9 fraction. The method, boiled down:
as §4

Series [18] can be described thus: Prodrug conversion in 7 days old female rat liver S9 fractions assessed as oseltamivir carboxylate generation rate assessed per mg of protein per min. The series is classed as ADME, subcellular, S9 fraction. An outline of the steps:
as §4

Series [19] is described as follows: Prodrug conversion in 42 days old female rat brain S9 fractions assessed as paranitrophenol generation rate assessed per mg of protein per min. The series is classed as ADME, tissue-based. The method, boiled down:
as §1

The nature of series [20]: Prodrug conversion in human brain S9 fractions assessed as conversion of oseltamivir to oseltamivir carboxylate. In kind it is ADME. An outline of the steps: as §4
The nature of series [21]: Prodrug conversion in human brain S9 fractions assessed as oseltamivir carboxylate generation rate assessed per mg of protein per min. The series is classed as ADME. The method, boiled down: as §4
Series [22] can be described thus: Prodrug conversion in 42 days old female rat liver S9 fractions assessed as conversion of oseltamivir to oseltamivir carboxylate. In kind it is ADME, subcellular, S9 fraction. An outline of the steps: as §2
The subject of series [23] is Plasma. Kind of series: Cmax in perfused Sprague-Dawley rat plasma assessed as active metabolite oseltamivir carboxylate level at 30 mg/kg, iv. The series is classed as ADME, organism-based. Set-up: dose 30 mg/kg, route intravenous. As to conditions: in vivo. An outline of the steps:
as §5

For series [24], the system named is Brain. Description: Terminal half life in non-perfused Sprague-Dawley rat brain assessed as active metabolite oseltamivir carboxylate level at 30 mg/kg, iv. The series is classed as ADME, organism-based. Also noted: dose 30 mg/kg, route intravenous. As to conditions: in vivo. An outline of the steps:
(§6)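 Nonfasted Sprague-Dawley rats given 30 mg/kg i.v. in 0.9% NaCl pH 4.0 by tail vein over 20–30 s. Terminal sampling under isoflurane at 5 min, 0.25, 0.5, 1, 2, 4 and 8 h (4–5 rats/time): plasma, CSF, and brain homogenate, with or without saline perfusion. LC-MS/MS. t1/2, Vss and ratios from noncompartmental analysis of pooled composite concentrations.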

Series [25] deals with Brain. Description: Cmax in non-perfused Sprague-Dawley rat brain assessed as active metabolite oseltamivir carboxylate level at 30 mg/kg, iv. The series is classed as ADME, organism-based. Set-up: dose 30 mg/kg, route intravenous. As to conditions: in vivo. An outline of the steps: as §5
In series [26] the test system is Plasma. Description: Terminal half life in non-perfused Sprague-Dawley rat plasma assessed as active metabolite oseltamivir carboxylate level at 30 mg/kg, iv. As to conditions: in vivo. Set-up: dose 30 mg/kg, route intravenous. In kind it is ADME, organism-based. An outline of the steps: as §6
Series [27] has as its system Brain. Description: AUC (0 to 8 hrs) after iv dose in non-perfused Sprague-Dawley rat brain assessed as active metabolite oseltamivir carboxylate level at 30 mg/kg. As to conditions: in vivo.
Series [28] is described as follows: Cmax in non-perfused Sprague-Dawley rat brain at 30 mg/kg, iv after 0.25 hrs. In kind it is ADME, organism-based. Set-up: dose 30 mg/kg, route intravenous. An outline of the steps: as §5
A short description of series [29]: AUC ratio in brain to plasma in non-perfused Sprague-Dawley rat at 30 mg/kg, iv. In kind it is ADME, organism-based. Set-up: dose 30 mg/kg, route intravenous. To be noted: brain and plasma, read-out: Ratio AUC. The method, boiled down:
as §5

Regarding `CCOC(=O)C1=C[C@@H](OC(CC)CC)[C@H](NC(C)=O)[C@@H](N)C1` [OSELTAMIVIR], the Vd in series [1] is 3 L/kg. The Activity is 467 nmol in [2]; 112 nmol in [3]; 1.37 pmol/s in series [4]; 0.1% in [6]; less than 0.2 pmol/s in [8]; 0.18% in series [9]. The Activity in [10] was 0.52 pmol/s; in [11], 3.79%; in [12], 0.32 pmol/min/mg; in [14], 0.63%; in [15], 0.33 pmol/s; in [16] it was 80 nmol. Besides, the Activity in [17] was 3.57%; in series [18], 0.34 pmol/s; in series [19], 70 nmol; in series [20], 0.12%; in series [20] (BLD = below limit of detection) it was “BLD”; in series [21], 0.39 pmol/s. In addition, the values for the Activity entry in series [21] (BLD = below limit of detection) and in series [22] were “BLD” and 0.41%, respectively. Also, the Papp in the series on LLC-PK1 [5] and with LLC-PK1 [13] was 1.01 ×10⁻⁶ cm/s in each case. Besides, in series [7], the Kp was found to be 0.24.

As to `CCC(CC)O[C@@H]1C=C(C(=O)O)C[C@H](N)[C@H]1NC(C)=O` [OSELTAMIVIR CARBOXYLATE], the values for the Cmax (in the series with Plasma [23]; in the series on Brain [25]; in series [28]) were 6300 ng/mL, 164 ng/g and 164 ng/g, respectively. The “beta t1/2” value in the series with Brain [24] was 0.508 h; with Plasma [26], 1.69 h. For the same compound, the AUC with Brain [27] worked out at 145. The Kp in [29] amounted to 0.01.
